This passage reports IC50 and solubility results from ChEMBL document CHEMBL3046597, “Synthesis of new carboxylesterase inhibitors and evaluation of potency and water solubility” (Chem Res Toxicol, 2001).

In brackets after ≈: the same amount, converted by molar mass.

Data set [1] deals with T1, Juvenile hormone esterase (Trichoplusia ni, UniProt P30809+P30810).
T1 sequence (P30809 whole entry): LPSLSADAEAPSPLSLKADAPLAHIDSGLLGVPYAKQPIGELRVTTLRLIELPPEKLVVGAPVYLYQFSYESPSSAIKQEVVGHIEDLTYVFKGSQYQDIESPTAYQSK
T1 sequence (P30810 whole entry): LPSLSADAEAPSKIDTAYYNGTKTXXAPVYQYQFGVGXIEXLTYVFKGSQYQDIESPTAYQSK
Briefly: Inhibition of Trichoplusia ni (cabbage looper) juvenile hormone esterase isolated from fifth-intsar larval stage using [3H]JH 3 as substrate incubated for 10 min prior to substrate addition measured after 15 min by liquid scintillation counting. Format: protein assay. In outline:
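Day-2 fifth-instar larval hemolymph collected with PTU, spun at 1000g, diluted 1:1 in 0.1 M phosphate pH 7.4 with 0.01% PTU, then diluted 300-fold in 0.1 M sodium phosphate pH 7.4 containing 0.1 mg/mL BSA. Inhibitors (DMF ≤1%) preincubated at 30 °C. JH III 5 µM final, 30 °C. Isooctane partition, aqueous-phase radioactivity counted.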

In the next data set the target is T2, Liver carboxylesterase (Sus scrofa, UniProt Q29550).
T2 sequence (Q29550 whole entry): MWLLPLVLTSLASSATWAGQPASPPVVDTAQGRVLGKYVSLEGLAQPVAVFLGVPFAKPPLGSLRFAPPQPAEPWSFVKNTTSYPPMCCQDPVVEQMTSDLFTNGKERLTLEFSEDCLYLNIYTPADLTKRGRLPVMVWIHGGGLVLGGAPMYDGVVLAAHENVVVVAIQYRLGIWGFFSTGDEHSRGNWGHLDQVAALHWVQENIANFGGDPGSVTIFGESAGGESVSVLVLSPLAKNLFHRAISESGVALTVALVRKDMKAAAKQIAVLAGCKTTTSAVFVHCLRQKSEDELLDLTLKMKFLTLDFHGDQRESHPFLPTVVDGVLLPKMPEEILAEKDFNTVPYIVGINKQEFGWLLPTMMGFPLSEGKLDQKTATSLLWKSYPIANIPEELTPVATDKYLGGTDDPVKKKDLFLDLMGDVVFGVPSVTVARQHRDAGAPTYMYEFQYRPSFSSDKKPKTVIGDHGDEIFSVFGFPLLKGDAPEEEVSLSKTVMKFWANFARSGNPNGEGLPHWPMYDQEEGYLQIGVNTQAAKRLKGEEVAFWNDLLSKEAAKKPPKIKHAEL
In words: Inhibition of Sus scrofa (pig) carboxylesterase isolated from liver in using p-nitrophenyl acetate as substrate incubated for 5 min prior to substrate addition measured for 2 min by spectrophotometric analysis. In short, it runs like this:
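Crude porcine liver carboxylesterase, partially purified, working solution 0.02 mg total protein/mL (0.3 units/mL) in 0.1 M sodium phosphate, pH 7.4; […]. Inhibitors from DMF stocks (≤1% DMF, solvent-corrected). PNPA at 0.5 mM final, 30 °C, kinetic read at 405 nm.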

In data set [2] the target is T3, Liver carboxylesterase B-1 (Rattus norvegicus, UniProt Q63010).
T3 sequence (Q63010 whole entry): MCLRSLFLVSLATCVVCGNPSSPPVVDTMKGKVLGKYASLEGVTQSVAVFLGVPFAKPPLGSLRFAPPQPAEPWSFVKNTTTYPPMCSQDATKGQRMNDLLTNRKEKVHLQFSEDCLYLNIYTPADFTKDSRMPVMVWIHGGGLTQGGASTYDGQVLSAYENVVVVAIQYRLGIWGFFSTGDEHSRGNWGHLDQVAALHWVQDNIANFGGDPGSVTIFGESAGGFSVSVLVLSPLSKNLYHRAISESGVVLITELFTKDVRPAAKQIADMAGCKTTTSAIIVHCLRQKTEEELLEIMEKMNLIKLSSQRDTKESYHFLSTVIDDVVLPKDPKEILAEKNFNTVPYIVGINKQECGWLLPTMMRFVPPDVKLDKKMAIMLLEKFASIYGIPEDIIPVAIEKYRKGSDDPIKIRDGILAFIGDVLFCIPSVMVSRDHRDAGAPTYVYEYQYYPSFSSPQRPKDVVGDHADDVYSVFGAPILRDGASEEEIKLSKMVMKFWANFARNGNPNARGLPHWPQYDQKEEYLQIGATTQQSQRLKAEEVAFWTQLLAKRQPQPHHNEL
In words: Inhibition of carboxylesterase in Fischer 344 Rattus norvegicus (rat) liver microsomes using p-nitrophenyl acetate as substrate incubated for 5 min prior to substrate addition measured for 2 min by spectrophotometric analysis. In outline: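 Livers from 8-week-old rats, perfused with 1% KCl; 100000g microsomal pellet solubilized in 1% n-octyl β-D-glucopyranoside and recentrifuged. Assayed at 0.8 mg/mL protein in 0.1 M sodium phosphate pH 7.4, 30 °C. PNPA 0.5 mM final, read at 405 nm. DMF ≤1%, solvent-corrected.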
On the technique in general: Microsomes from liver hold many membrane-bound enzymes, among them those of drug oxidation.

A short description of data set [3]: Solubility of the compound in sodium phosphate buffer at pH 7.4. Format: physicochemical.

Consider `O=S(=O)(CCc1ccccc1)CC(O)(O)C(F)(F)F`, for which the IC50 in data set [1] was 1780 nM; at Liver carboxylesterase, 3390 nM; in data set [2], 1500 nM.
For the compound `CCCCCCCCCCSCC(=O)C(F)(F)F`, the IC50 was determined as 20 nM in data set [1], 135 nM against Liver carboxylesterase and 115 nM in data set [2].
`CCCCCCCCCCCCSCC(=O)C(F)(F)F`: the IC50 in data set [1] was 15 nM; on Liver carboxylesterase, 119 nM; in data set [2] it was 164 nM.
On to `CCCCCCSCC(=O)C(F)(F)F`, for which the IC50 at Liver carboxylesterase was 54.3 nM; in data set [2], 54.6 nM.
As to `CCCCCCS(=O)(=O)CC(O)(O)C(F)(F)F`, the IC50 in data set [1] is 354 nM; against Liver carboxylesterase it was 39000 nM; in data set [2] it was 1290 nM.
With `CCCCCCCCS(=O)(=O)CC(O)(O)C(F)(F)F`, the concentration in solution in data set [3] (solubility) was 1500 µM (≈ 460 µg/mL). The IC50 in data set [1] was 147 nM; against Liver carboxylesterase, 5640 nM; in data set [2], 24.5 nM.
For the compound `O=C(CSCCc1ccccc1)C(F)(F)F`, the results for the IC50 (on Liver carboxylesterase; in data set [2]) were 75.3 nM and 162 nM, respectively.
Regarding `CCCCCCCCCCCCS(=O)(=O)CC(O)(O)C(F)(F)F`, the values for the IC50 (in data set [1]; at Liver carboxylesterase; in data set [2]) were 191 nM, 473 nM and 10.3 nM, respectively.
Turning to `CCCCCCCCCCS(=O)(=O)CC(O)(O)C(F)(F)F`, the IC50 in data set [1] came out at 119 nM; against Liver carboxylesterase, 1420 nM; in data set [2], 6.3 nM.
Compound `CCCCCCCCSCC(=O)C(F)(F)F` had a solubility in data set [3] of 200 µM (≈ 51.3 µg/mL). Also, the IC50 in data set [1] worked out at 1.6 nM; against Liver carboxylesterase, 36.8 nM; in data set [2], 37.2 nM.

Usually IC50 stands for the concentration needed to halve the response being measured. Usually solubility stands for the dissolved amount per volume that the medium holds. Low values mean little dissolved substance, high ones much dissolved substance.
